Here are results for 35 compounds from ChEMBL document CHEMBL1126150, “New kappa-receptor agonists based upon a 2-[(alkylamino)methyl]piperidine nucleus” (J Med Chem, 1992).

For one assay, the system named is Mus musculus. Briefly: Antinociceptive activity was determined using the mouse acetylcholine-induced abdominal constriction test followed by subcutaneous administration. The assay is classed as functional. To be noted: Abdomen, sc. An outline of the steps: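 Mice received each compound by subcutaneous injection and were scored in the acetylcholine-induced abdominal constriction test. An ED50 in mg/kg was determined for each compound.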

The target in assay [1] is T1, Kappa-type opioid receptor (Homo sapiens, UniProt P41145). Briefly: Opioid receptor kappa 1 agonist potency in vitro using rabbit vas deferens(LVD) preparation. To be noted: target entry is the homologue from another species. The class given is functional, Oryctolagus cuniculus. An outline of the steps: (§1)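 Isolated rabbit vas deferens (LVD) was used as an in vitro kappa-agonist bioassay. Potency is given as an IC50 in nM, the mean of two independent determinations, with individual values typically within ±10% of the mean. Compounds were tested as racemates.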

Assay [2] addresses Kappa-type opioid receptor (Cavia porcellus) (UniProt P41144). Description: pKa value was measured against opioid receptor kappa. An outline of the steps:
(§2)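 pKa was found by titration of the compound at a sample concentration of 0.002 M in 10% methanol-water solvent.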

Assay [3] shares this target. Description: pKa value was measured against Opioid receptor kappa 1. The gist of the method:
as §2

Assay [4] addresses T1, Kappa-type opioid receptor. Description: Opioid receptor kappa agonist potency in vitro using rabbit vas deferens(LVD) preparation. The class given is functional, Oryctolagus cuniculus. To be noted: target entry is the homologue from another species. The gist of the method:
as §1

For assay [5], the target named is T1, Kappa-type opioid receptor. Description: Kappa-opioid receptor agonist potency in vitro using rabbit vas deferens(LVD) preparation. The class given is functional, Oryctolagus cuniculus. To be noted: target entry is the homologue from another species. The gist of the method: as §1
The target of assay [6] is Kappa-type opioid receptor (Cavia porcellus) (UniProt P41144). Briefly: pKa value was measured against kOpioid receptor kappa 1. An outline of the steps: as §2

Structures are written as SMILES.

T1 sequence (P41145 whole entry): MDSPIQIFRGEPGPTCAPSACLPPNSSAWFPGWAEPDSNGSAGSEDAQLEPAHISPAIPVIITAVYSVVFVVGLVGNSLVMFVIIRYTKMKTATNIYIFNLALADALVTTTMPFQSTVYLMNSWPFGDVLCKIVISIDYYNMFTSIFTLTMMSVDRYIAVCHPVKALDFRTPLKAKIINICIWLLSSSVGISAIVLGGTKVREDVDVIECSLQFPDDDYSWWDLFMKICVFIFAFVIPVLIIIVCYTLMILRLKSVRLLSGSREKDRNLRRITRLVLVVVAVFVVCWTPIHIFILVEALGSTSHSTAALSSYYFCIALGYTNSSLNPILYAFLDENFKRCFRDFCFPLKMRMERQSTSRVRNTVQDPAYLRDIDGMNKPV
Sequence of Kappa-type opioid receptor (Cavia porcellus) (P41144 whole entry): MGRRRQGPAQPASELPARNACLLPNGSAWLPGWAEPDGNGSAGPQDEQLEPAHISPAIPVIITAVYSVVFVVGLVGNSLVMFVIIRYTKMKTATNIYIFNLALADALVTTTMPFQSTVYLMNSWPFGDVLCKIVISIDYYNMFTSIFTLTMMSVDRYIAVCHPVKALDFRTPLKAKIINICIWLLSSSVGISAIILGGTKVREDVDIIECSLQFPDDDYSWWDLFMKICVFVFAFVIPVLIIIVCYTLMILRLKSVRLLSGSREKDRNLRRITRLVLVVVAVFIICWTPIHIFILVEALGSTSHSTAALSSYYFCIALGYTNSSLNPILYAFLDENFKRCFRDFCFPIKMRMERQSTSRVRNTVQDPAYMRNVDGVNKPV

The term ED50 denotes the midpoint of the dose-response relation. A higher ED50 goes with weaker potency. In the assay with Mus musculus, `O=C(Cc1ccc(Cl)c(Cl)c1)N1CC[C@H](O)C[C@H]1CN1CCCC1` displayed an ED50 of 1.4 mg/kg.

As a reminder, the IC50 is the concentration that gives 50% inhibition. A high value points to a need for much substance. For the compound `C=C1CCN(CC2CCCCN2C(=O)Cc2ccc(Cl)c(Cl)c2)CC1` (stereo unspecified), the IC50 in assay [1] worked out at 550 nM. This counts as sub-micromolar.

Take `C[C@@H]1CCC[C@@H](CN2CCCC2)N1C(=O)Cc1ccc(Cl)c(Cl)c1`: it took a dose of 0.4 mg/kg to reach the 50% effect level in the assay with Mus musculus (ED50).

In the assay on Mus musculus, `O=C(Cc1ccc(Cl)c(Cl)c1)N1CCC[C@@H](O)[C@H]1CN1CCCC1` registered an ED50 of 1.7 mg/kg.

As for `O=C(Cc1ccc(Cl)c(Cl)c1)N1CCC2(CC1CN1CCCC1)SCCS2` (stereo unspecified), the ED50 in the assay with Mus musculus turned out to be 0.025 mg/kg.

In turn, `O=C(Cc1ccc(Cl)c(Cl)c1)N1CCCCC1CN1CCC(O)C1` (stereo unspecified) had a pKa in assay [2] of 8.1. The ED50 in the assay on Mus musculus was 0.01 mg/kg.

Compound `O=C(Cc1ccc(Cl)c(Cl)c1)N1CCCCC1CN1CCCO1` (stereo unspecified) returned an ED50 in the assay on Mus musculus of 0.38 mg/kg.

The compound `O=C1CC[C@@H](CN2CCCC2)N(C(=O)Cc2ccc(Cl)c(Cl)c2)C1` showed an ED50 in the assay with Mus musculus of 0.91 mg/kg.

Regarding `O=C1CCN(CC2CCCCN2C(=O)Cc2ccc(Cl)c(Cl)c2)C1` (stereo unspecified), the pKa in assay [3] was determined as 5.3. Moreover, the IC50 in assay [1] was determined as 0.2 nM. In the assay on Mus musculus, the 50% effect level (ED50) was put at a dose of 0.06 mg/kg.

In the assay on Mus musculus, `COC(=O)[C@@H]1CCN(C(=O)Cc2ccc(Cl)c(Cl)c2)[C@H](CN2CCCC2)C1` showed an ED50 greater than 10 mg/kg.

`C[C@H]1CCC[C@@H](CN2CCCC2)N1C(=O)Cc1ccc(Cl)c(Cl)c1` came in with an ED50 in the assay with Mus musculus of 0.034 mg/kg.

`O=C(Cc1ccc(Cl)c(Cl)c1)N1CC2(CC[C@H]1CN1CCCC1)OCCO2`: in the assay with Mus musculus, the 50% effective dose (ED50) is 1.1 mg/kg. Compared with the last compound, the ED50 is about 32-fold higher.

As to `CN(C)CC1CCCCN1C(=O)Cc1ccc(Cl)c(Cl)c1` (stereo unspecified), the IC50 in assay [1] came to 102 nM. Also, the ED50 with Mus musculus came out at 0.064 mg/kg.

`COC(=O)/C=C1\CCN(CC2CCCCN2C(=O)Cc2ccc(Cl)c(Cl)c2)C1` (stereo unspecified): the 50% effect level in the assay on Mus musculus (ED50) was put at a dose of 6.6 mg/kg.

`COC(=O)/C=C1/CCN(CC2CCCCN2C(=O)Cc2ccc(Cl)c(Cl)c2)C1` (stereo unspecified): the ED50 with Mus musculus was 0.07 mg/kg. This ED50 lies about 94-fold lower than the previous one.

Regarding `COC(=O)[C@@H]1CCC[C@@H](CN2CCCC2)N1C(=O)Cc1ccc(Cl)c(Cl)c1`, in the assay on Mus musculus, the 50% effective dose (ED50) turned out to be 0.43 mg/kg. Compared with the last compound, the ED50 is about 6.1-fold higher.

With `N#C/C=C1\CCN(CC2CCCCN2C(=O)Cc2ccc(Cl)c(Cl)c2)C1` (stereo unspecified), the IC50 in assay [1] worked out at 690 nM. In the assay with Mus musculus, the ED50 is greater than 10 mg/kg.

`C=CCC1(CN2CCCC2)CCCCN1C(=O)Cc1ccc(Cl)c(Cl)c1` (stereo unspecified) had an ED50 in the assay on Mus musculus of 2.4 mg/kg.

In the case of `O=C1CCCN(C(=O)Cc2ccc(Cl)c(Cl)c2)C1CN1CCCC1` (stereo unspecified), in the assay on Mus musculus, the 50% effect level (ED50) was put at a dose of 3.4 mg/kg.

In the assay with Mus musculus, `C=C1CCCN(C(=O)Cc2ccc(Cl)c(Cl)c2)C1CN1CCCC1` (stereo unspecified) displayed an ED50 of 0.11 mg/kg.

`O=C(Cc1ccc(Cl)c(Cl)c1)N1CCCCC1CN1CC=CC1` (stereo unspecified) had an IC50 in assay [1] of 3.5 nM. In the assay on Mus musculus, this compound came in with an ED50 of 0.04 mg/kg.

Regarding `O=C(Cc1ccc(Cl)c(Cl)c1)N1CC[C@@H](O)C[C@H]1CN1CCCC1`, the IC50 in assay [1] was 120 nM. The 50% effect level with Mus musculus (ED50) was put at a dose of 0.27 mg/kg.

In assay [4], `O=C(Cc1ccc(Cl)c(Cl)c1)N1[C@@H](CO)CCC[C@H]1CN1CCCC1` displayed an IC50 of 2200 nM.

In turn, `COC(=O)C1=CCCN(CC2CCCCN2C(=O)Cc2ccc(Cl)c(Cl)c2)C1` (stereo unspecified) had an ED50 with Mus musculus of 0.41 mg/kg.

For `O=C1CCN(C(=O)Cc2ccc(Cl)c(Cl)c2)C(CN2CCCC2)C1` (stereo unspecified), the median effective dose (ED50) in the assay with Mus musculus came to 0.018 mg/kg.

In the case of `O=C(Cc1ccc(Cl)c(Cl)c1)N1CCCCC1CN1CCCCC1` (stereo unspecified), the ED50 in the assay with Mus musculus stood at 0.24 mg/kg.

Consider `O=C(Cc1ccc(Cl)c(Cl)c1)N1CCCCC1CN1CCCC1` (stereo unspecified), for which, in assay [5], the IC50 came out at 11 nM. In assay [6], this compound displayed a pKa of 9. In the assay with Mus musculus, this compound gave an ED50 of 0.03 mg/kg.

In turn, `O=C(Cc1ccc(Cl)c(Cl)c1)N1CCCCC1CN1CC=CCC1` (stereo unspecified) gave an ED50 in the assay with Mus musculus of 0.009 mg/kg.

In assay [2], `C=C1CCN(CC2CCCCN2C(=O)Cc2ccc(Cl)c(Cl)c2)C1` (stereo unspecified) showed a pKa of 7.7. This compound registered an ED50 with Mus musculus of 0.05 mg/kg.

Regarding `O=C1CCN(CC2CCCCN2C(=O)Cc2ccc(Cl)c(Cl)c2)CC1` (stereo unspecified), the ED50 in the assay on Mus musculus was greater than 10 mg/kg.

As for `N#C/C=C1/CCN(CC2CCCCN2C(=O)Cc2ccc(Cl)c(Cl)c2)C1` (stereo unspecified), the IC50 in assay [1] worked out at 0.12 nM. The 50% effect level in the assay on Mus musculus (ED50) was put at a dose of 0.19 mg/kg.

In the case of `O=C(Cc1ccc(Cl)c(Cl)c1)N1CCC2(CC1CN1CCCC1)OCCO2` (stereo unspecified), the ED50 in the assay on Mus musculus was 0.001 mg/kg.

In the case of `O=C(Cc1ccc(Cl)c(Cl)c1)N1CCC[C@H](O)[C@H]1CN1CCCC1`, the 50% effective dose (ED50) with Mus musculus came out at 3.6 mg/kg. Compared with the last compound, the ED50 is about 3600-fold higher.

The compound `O=C(Cc1ccc(Cl)c(Cl)c1)N1CCCCC1CN1CCC2(CC1)OCCO2` (stereo unspecified) yielded a 50% effective dose (ED50) in the assay with Mus musculus greater than 10 mg/kg.

In the assay on Mus musculus, `NC(=O)[C@@H]1CCN(C(=O)Cc2ccc(Cl)c(Cl)c2)[C@H](CN2CCCC2)C1` gave a median effective dose (ED50) greater than 10 mg/kg.
